Screening results as filed in PubChem BioAssay.
NR2E3 ag-1: agonists of human nuclear receptor NR2E3; Q9Y5X4; GST-NR2E3/biotin-RetCOR TR-FRET, 1536-well; inhibition of corepressor binding, % at 4.78 µM; actives 0.12% (n = 320,000);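 active means percent inhibition above the cutoff of mean plus 3 SD of all tested compounds, set per screening campaign, cut at about 20% in these data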;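 further: 0% = DMSO wells and 100% = biotin wells as full block of FRET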
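System: GST-NR2E3 and biotin-RetCOR proteins; probe or stimulus: 7 nM biotin-RetCOR; doses: compound at 4.8 µM, single dose; schedule: Compound–protein incubation for 5 h at 4 °C; detection: time-resolved FRET; read-out: percent inhibition; controls: biotin wells as high control, 0.6% DMSO wells as low control; format: 1536-well plates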
rCAG binder: molecules binding r(CAG) RNA repeats; AID 651821; r(CAG) RNA repeat, TO-PRO-1 dye displacement fluorescence; inhibition, % at 3 µM; actives 1.3% (n = 370,000);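 active means inhibition above the plate cutoff, the mean of all test compounds on that plate plus 3 SD, cut at about 35% in these data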;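 further: 0% = DMSO alone and 100% = 100 µM mitoxantrone as full dye displacement; higher means more dye released from RNA so lower well fluorescence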
Rev-erbA mod: modulators of human Rev-erb alpha DNA binding. P20393. Rev-erbα–FITC-DNA binding, fluorescence polarization, 90 min. activity, % at 10 µM. actives 0.79% (n = 370,000);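 active means activity above about 14%, limit read from the data; passing the limit was not always enough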;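 further: 0% = DMSO wells with 35 nM protein and 100% = DMSO wells with 750 nM protein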
Target sequence (P20393 whole entry, looked up): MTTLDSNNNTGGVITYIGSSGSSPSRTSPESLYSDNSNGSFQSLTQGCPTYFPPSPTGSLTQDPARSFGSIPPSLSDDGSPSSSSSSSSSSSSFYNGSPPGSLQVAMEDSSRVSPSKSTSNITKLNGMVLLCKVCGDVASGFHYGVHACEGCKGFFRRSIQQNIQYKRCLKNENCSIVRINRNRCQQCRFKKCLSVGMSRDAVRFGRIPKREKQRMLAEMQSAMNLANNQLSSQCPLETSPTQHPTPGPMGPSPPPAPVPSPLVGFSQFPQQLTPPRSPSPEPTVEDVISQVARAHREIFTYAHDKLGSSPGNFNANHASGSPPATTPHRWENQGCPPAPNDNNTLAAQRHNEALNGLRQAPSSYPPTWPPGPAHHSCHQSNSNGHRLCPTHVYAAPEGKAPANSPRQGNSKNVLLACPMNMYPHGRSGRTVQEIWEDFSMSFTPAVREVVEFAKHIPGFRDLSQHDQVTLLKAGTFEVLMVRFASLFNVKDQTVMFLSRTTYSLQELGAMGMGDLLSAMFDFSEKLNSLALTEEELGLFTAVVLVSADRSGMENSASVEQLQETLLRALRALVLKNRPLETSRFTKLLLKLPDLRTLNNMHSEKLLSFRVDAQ
PG9 binder: PG9 antibody binding by small molecule | TR-FRET gp120-PG9 antibody binding | AID 624416 | actives 0.43% (n = 360,000) | inhibition, % at 6.7 µM; in the data active means inhibition above about 8.5%
NR2E3 ag-2: activates human NR2E3 receptor; inhibition of corepressor binding, % at 3.98 µM; actives 0.35% (n = 360,000); Q9Y5X4; CHO-S Gal4-NCOR/VP16-NR2E3 two-hybrid, luciferase;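 active means inhibition above the mean of all tested compounds plus 3 SD, cut at about 70% in these data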;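 further: 0% = DMSO with NR2E3 transfected cells and 100% = cells lacking NR2E3 construct; higher means lower luciferase signal from less NR2E3 corepressor binding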
NR1D1 mod conf: confirmation of modulators of human Rev-erb alpha DNA binding. AID 1259319. shares compounds with Rev-erbA mod. actives 61% (n = 3,000). activation, % at 25 µM. Rev-erb alpha FITC-DNA binding, fluorescence polarization, 90 min;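 active means activation at or above a set limit, or at least 3 SD above the negative control mean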;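 further: 0% = 35 nM protein with DMSO and 100% = 750 nM protein high control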
RORg counter: counter-screen for Rev-erb alpha modulators: RORgamma DNA binding. shares compounds with Rev-erbA mod. purified RORgamma protein-FITC-DNA binding, fluorescence polarization. IC50, µM. actives 8% (n = 910). AID 1259320;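 active means Compounds whose fitted half-maximal concentration for disrupting protein-DNA binding is below 10 micromolar; the record names Rev-erb in its text, so the target is in doubt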
An asterisk follows results filed as active. Most compounds without a hit are left out; they make up all but 2.6% or so of the library.

For N#Cc1c2ncn(CC(=O)c3ccc(Br)cc3)c(=O)c2c2n1CCC2 the results were NR2E3 ag-1 3.9, rCAG binder 0.0, Rev-erbA mod 16.9*, PG9 binder 7.7, NR2E3 ag-2 8.7 and NR1D1 mod conf 7.5.
`CC(=O)CC/C=C(\C)CC/C=C(\C)CC/C=C(\C)CCC=C(C)C` gave Rev-erbA mod -3.5.
`Cc1ccc(C(=O)n2ccc3ccc(-c4ccc5ccn(Cc6ccc(C#N)cc6)c5c4)cc32)cc1` gave rCAG binder 22.0, Rev-erbA mod 39.5* and NR1D1 mod conf 13.5*.
CC(=O)Nc1ccc(-c2ccnc(-c3ccc(NC(C)=O)cc3)n2)cc1 was read as NR2E3 ag-1 0.1, rCAG binder 2.6, Rev-erbA mod 20.1*, PG9 binder 7.5, NR2E3 ag-2 3.1 and NR1D1 mod conf 3.8.
Cc1cc2ccccc2nc1SCC(=O)NC1CCCCC1 was read as NR2E3 ag-1 3.3, rCAG binder -4.9, Rev-erbA mod 4.2, PG9 binder 5.8 and NR2E3 ag-2 -13.4.
For CC(C)Cn1c(=O)c(C(=O)Nc2ccccc2S(N)(=O)=O)c(O)c2ccccc21 the results were NR2E3 ag-1 5.7, rCAG binder 7.8, Rev-erbA mod 55.6*, PG9 binder 4.3, NR2E3 ag-2 -43.1 and NR1D1 mod conf 28.7*.
Cc1ccc(NC(=O)c2ncn(CCCN[C@H](C)c3cccc4ccccc34)n2)cc1C was read as rCAG binder 2.1, Rev-erbA mod 2.8, PG9 binder 0.3 and NR2E3 ag-2 7.1.
Screening N/C(=N\c1nc2ccccc2o1)NC(=O)c1ccccc1F returned NR2E3 ag-1 -1.5, rCAG binder 3.5, Rev-erbA mod -3.4, PG9 binder -0.4 and NR2E3 ag-2 -97.7.
Cc1cc2c(s1)c1cnn(Cc3cc(F)c(F)cc3F)c(=O)c1n2C was read as Rev-erbA mod 25.6* and NR1D1 mod conf 9.9.
Screening N#C/C(=C/c1ccc(N2CCCCC2)o1)C(=O)Nc1ccc2ccccc2c1 returned rCAG binder -21.7, Rev-erbA mod 67.2*, PG9 binder -1.2, NR2E3 ag-2 -41.5 and NR1D1 mod conf 24.9*.
`CCCCc1cc(=O)oc2cc(C)cc(OCC(=O)NCc3ccccn3)c12` gave NR2E3 ag-1 2.7, rCAG binder -6.1, Rev-erbA mod -2.4, PG9 binder -0.7 and NR2E3 ag-2 -15.7.
`CC1(C)CC(=O)C=C(c2ccc(Oc3ccccc3)cc2)C1=O` gave rCAG binder 1.3, Rev-erbA mod 2.3, PG9 binder 0.4 and NR2E3 ag-2 -22.1.
`COc1ccc(-c2nnn3c2nc(NCc2ccccc2)c2ccccc23)cc1` gave NR2E3 ag-1 1.5, rCAG binder 0.6, Rev-erbA mod 23.1*, PG9 binder -2.3, NR2E3 ag-2 -5.8 and NR1D1 mod conf 16.7*.
For COc1ccc(NC(=O)c2sc3nc(N4CCCC4)c4c(c3c2N)CC(C)(C)OC4)cc1 the results were NR2E3 ag-1 8.0, rCAG binder 18.4, Rev-erbA mod 126.9*, PG9 binder 0.9, NR2E3 ag-2 -37.2, NR1D1 mod conf 80.4* and RORg counter >40.
For Oc1ccccc1-c1nc(NCc2ccccc2)c2ccccc2n1 the results were NR2E3 ag-1 2.2, rCAG binder 9.3, Rev-erbA mod 97.2*, PG9 binder 6.0, NR2E3 ag-2 -12.7, NR1D1 mod conf 76.9* and RORg counter >40.
`COc1ccc(OC)c(S(=O)(=O)N2CCCCC2C(=O)N2CCN(Cc3ccc(F)cc3)CC2)c1` (stereo not given) gave rCAG binder 6.8 and Rev-erbA mod 1.2.
`CCCCn1nnnc1C(c1cc2ccccc2o1)N1CCN(C/C=C/c2ccccc2)CC1` (stereo not given) gave rCAG binder 1.5, Rev-erbA mod 13.4, PG9 binder 0.5 and NR2E3 ag-2 1.1.
`O=c1c2ccccc2c(C=NCc2ccccn2)c(O)n1-c1ccccc1` gave NR2E3 ag-1 2.5, rCAG binder 7.2, Rev-erbA mod 69.2*, PG9 binder 1.1, NR2E3 ag-2 -7.9 and NR1D1 mod conf 19.8*.
`CCOc1nc(-c2ccccc2)c2cc(Br)ccc2n1` gave NR2E3 ag-1 0.8, rCAG binder -1.5, Rev-erbA mod 26.5*, PG9 binder 1.4, NR2E3 ag-2 -17.2 and NR1D1 mod conf 15.0.
For Nc1cccc(N2C(=O)c3cccc4c(N)ccc(c34)C2=O)c1 the results were NR2E3 ag-1 -5.6, rCAG binder -254.1, Rev-erbA mod 79.8*, PG9 binder -14.6, NR2E3 ag-2 -25.2, NR1D1 mod conf 63.6* and RORg counter >40.
For COC(=O)[C@]12C[C@H](CC(=O)NCc3cccs3)C(=O)N(Cc3ccccc3)C1=C[C@H](C1CCCC1)O[C@@H]2C the results were rCAG binder 3.5, Rev-erbA mod -2.6 and PG9 binder -0.8.
`CCOc1cccc2sc(NC(=O)c3ccc(Br)s3)nc12` gave NR2E3 ag-1 2.5, rCAG binder 2.9, Rev-erbA mod 29.6*, PG9 binder -0.2, NR2E3 ag-2 -30.3, NR1D1 mod conf 33.4* and RORg counter >40.
`c1ccc(CCNc2nc3ccccc3n3nnnc23)cc1` gave NR2E3 ag-1 -0.4, rCAG binder -1.8, Rev-erbA mod 49.1*, PG9 binder 1.7, NR2E3 ag-2 2.1 and NR1D1 mod conf 30.2*.
`COC(=O)c1cc2c(c3c4cc(F)ccc4n(S(=O)(=O)c4ccc(C)cc4)c13)C(=O)N(Cc1ccc(C(F)(F)F)cc1)C2` gave rCAG binder 7.5, Rev-erbA mod 7.0 and PG9 binder 1.1.
`CNC(=O)/C(C#N)=C/c1c(N2CCN(c3ccc(OC)cc3)CC2)nc2c(C)cccn2c1=O` gave NR2E3 ag-1 0.0, rCAG binder -4.2, Rev-erbA mod -2.8, PG9 binder -3.0 and NR2E3 ag-2 -4.6.
For COC(=O)N/N=C(\C)c1ccc(Br)cc1 the results were NR2E3 ag-1 3.9, rCAG binder 1.2, Rev-erbA mod 0.8, PG9 binder -2.4 and NR2E3 ag-2 -39.4.
For O=C(O)c1cccc(NC(=O)c2ccccc2NC(=O)c2cccc([N+](=O)[O-])c2)c1 the results were NR2E3 ag-1 -0.1, rCAG binder 30.0, Rev-erbA mod -0.3, PG9 binder 0.3 and NR2E3 ag-2 -17.4.
For CCOc1ccc(CCNC(=O)COC(=O)c2ccc(S(=O)(=O)N3CCCC3)cc2)cc1OCC the results were NR2E3 ag-1 0.2, rCAG binder -1.1, Rev-erbA mod -6.9, PG9 binder -0.3 and NR2E3 ag-2 0.1.
